Pf Dd2 inh: blocks growth of Plasmodium falciparum Dd2 parasites | P. falciparum Dd2 growth, SYBR Green, 72 h; stronger effect = lower value | activity change, % at 10 µM | hit rate 2.3% among 94,000 | AID 1159554; in the data active = activity change below about -80%; inconclusive = no clear call, values can overlap the other calls
IDH1 R132H inh: IDH1 R132H (human) inhibition | O75874 | inhibition, % at 10 µM | AID 624101 | hit rate 0.18% among 70,000 | IDH1 R132H reductase, diaphorase/resazurin fluorescence, 60 min; in the data active = inhibition above about 34%; inconclusive = no clear call, values can overlap the other calls; inactive = below about 11%;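 also: 0% = DMSO and 100% = no enzyme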
Target sequence (O75874 whole entry R132H): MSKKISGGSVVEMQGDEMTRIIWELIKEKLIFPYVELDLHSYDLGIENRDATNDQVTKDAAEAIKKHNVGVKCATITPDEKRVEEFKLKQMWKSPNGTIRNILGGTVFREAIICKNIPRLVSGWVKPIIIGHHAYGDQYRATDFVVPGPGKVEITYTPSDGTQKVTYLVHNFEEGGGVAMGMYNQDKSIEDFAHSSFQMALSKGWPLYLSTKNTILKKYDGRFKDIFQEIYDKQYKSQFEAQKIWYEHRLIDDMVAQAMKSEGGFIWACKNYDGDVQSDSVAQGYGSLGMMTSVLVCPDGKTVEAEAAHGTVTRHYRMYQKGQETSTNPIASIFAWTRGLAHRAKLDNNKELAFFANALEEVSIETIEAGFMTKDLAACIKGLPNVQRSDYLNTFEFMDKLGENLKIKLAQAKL
GASC1 inh: inhibitors of human demethylase GASC-1 KDM4C. Q9H3R0. AID 720574. inhibition, % at 12.5 µM. hit rate 0.15% among 96,000. GST-KDM4C 2-372, H3K9me3 peptide, LANCE TR-FRET;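 active = mean replicate inhibition above about 25%, with at least 55% of replicates also reaching it, limit read from the data, passing the limit was not always enough; inconclusive = only one of those two conditions met; inactive = neither condition met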
Target sequence (Q9H3R0 2-372 limits assumed): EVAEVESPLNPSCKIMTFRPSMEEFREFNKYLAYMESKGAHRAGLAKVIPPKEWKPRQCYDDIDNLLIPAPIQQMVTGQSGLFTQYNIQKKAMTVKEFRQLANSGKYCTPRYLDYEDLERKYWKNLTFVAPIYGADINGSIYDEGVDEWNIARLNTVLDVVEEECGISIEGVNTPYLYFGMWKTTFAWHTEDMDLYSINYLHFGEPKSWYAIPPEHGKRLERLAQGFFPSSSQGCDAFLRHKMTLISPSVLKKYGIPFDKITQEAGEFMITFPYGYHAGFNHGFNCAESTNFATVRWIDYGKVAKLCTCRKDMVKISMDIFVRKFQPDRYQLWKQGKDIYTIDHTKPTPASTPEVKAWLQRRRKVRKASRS
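Test system – GST-tagged GASC-1 (JMJD2C) catalytic fragment, aa 2-372 · Medium – HEPES buffer, pH 7.5, plus ascorbate · Reagent – H3K9me3 peptide with Fe(II)/2OG · Compound – one test concentration per compound · Timing – 30 min reaction, 60 min detection, RT · Technique – TR-FRET with Eu antibody and ULight streptavidin, EDTA stop · Read-out basis – inhibition from TR-FRET ratio decrease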
T cruzi growth-1: T. cruzi proliferation inhibition; T. cruzi beta-gal in NIH3T3, GalScreen luminescence, 90 h; inhibition, % at 8.34 µM; hit rate 5.9% among 77,000;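 active = mean inhibition above about 93%, with at least 55% of replicates each passing it, limit read from the data, passing the limit was not always enough; inconclusive = only one of those two conditions holds; inactive = neither condition holds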
T cruzi growth-2: blocks T. cruzi growth in NIH3T3 host cells; shares compounds with T cruzi growth-1; T. cruzi beta-gal in NIH3T3, GalScreen luminescence, 90 h; inhibition, % at 8.35 µM; hit rate 72% among 5,600;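 active = mean replicate inhibition above about 95% and at least 55% of replicates individually reaching it, limit read from the data; inconclusive = only one of the two criteria is met; inactive = neither criterion is met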
T cruzi growth-3: Trypanosoma cruzi proliferation inhibition; T. cruzi beta-gal in NIH3T3, GalScreen luminescence, 90 h; shares compounds with T cruzi growth-1; hit rate 21% among 5,600; inhibition, % at 2.09 µM;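 active = mean inhibition above about 95%, with at least 55% of replicates also reaching it, limit read from the data; inconclusive = meets just one of the two conditions; inactive = meets neither condition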;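 also: plate controls were neutral control median for no effect and positive control median for full effect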
NIH3T3 tox: NIH/3T3 (mouse) viability loss | hit rate 14% among 5,600 | shares compounds with T cruzi growth-1 | cytotoxicity (signal decrease), % at 8.35 µM | NIH/3T3 viability, CellTiter-Glo ATP luminescence, 90 h;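 active = mean signal decrease across replicates above about 35% based on untreated-well scatter, with enough replicates individually passing, limit read from the data; inconclusive = no rule stated though some were filed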;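 also: 0% = median of neutral control wells and 100% = median of positive control wells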
NIH3T3 tox 2: cytotoxicity in mouse NIH/3T3 fibroblasts; shares compounds with T cruzi growth-1; NIH/3T3 viability, CellTiter-Glo ATP luminescence, 90 h; inhibition, % at 24.9 µM; hit rate 56% among 5,600; AID 651744;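 active = mean loss of cell viability signal at or above a set limit, and enough replicates individually reaching it; inconclusive = meets only the mean limit or only the replicate share; inactive = meets neither condition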;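 also: 0% = median of neutral control wells and 100% = median of positive control wells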
Active calls of the source: *; ? = inconclusive; . = no result given. Rows were chosen to be rich in hits. Some 5.9% of all compounds tested hit in one or more screens of this group.

SMILES | Pf Dd2 inh | IDH1 R132H inh | GASC1 inh | T cruzi growth-1 | T cruzi growth-2 | T cruzi growth-3 | NIH3T3 tox | NIH3T3 tox 2
N#C[C@@H]1[C@H](c2ccc(-c3cccc(F)c3)cc2)[C@@H](CO)N1S(=O)(=O)c1cccc(F)c1 | -24.2 | . | -2.4 | 101.5* | 105.5* | 102.9* | 13.9 | 104.7*
C[C@@H]1CN([C@@H](C)CO)S(=O)(=O)c2ccc(/C=C/c3ccccc3)cc2O[C@@H]1CN(C)C(=O)NC1CCCC1 | -19.9 | 1.3 | -1.7 | ? | 101.8* | 81.7 | 2.7 | 25.5*
C[C@@H]1CCCCO[C@@H](CN(C)S(=O)(=O)c2cn(C)cn2)[C@H](C)CN([C@H](C)CO)C(=O)c2cc(NC(=O)C3CCCCC3)ccc2O1 | -6.0 | -3.5 | -0.3 | 7.0 | . | . | . | .
C[C@@H]1CN([C@@H](C)CO)C(=O)Cc2cc(N(C)C)ccc2O[C@@H]1CN(C)S(=O)(=O)c1ccc(Cl)cc1 | -13.8 | . | -2.2 | . | . | . | . | .
COc1ccc(NC(=O)Nc2ccc3c(c2)C(=O)N([C@H](C)CO)C[C@@H](C)[C@@H](CN(C)S(=O)(=O)c2ccc(OC)cc2)O3)cc1 | 24.0 | -1.0 | 2.6 | 16.0 | . | . | . | .
COc1cccc(-c2ccc3c(c2)O[C@H](CN(C)Cc2cncnc2)[C@H](C)CN([C@@H](C)CO)S3(=O)=O)c1 | 1.4 | -6.4 | -4.9 | 96.7* | ? | 57.8 | 30.7 | 63.9*
C[C@@H]1CCCCO[C@H](CN(C)C(=O)c2ccccc2)[C@@H](C)CN([C@H](C)CO)C(=O)c2cc(NC(=O)Nc3ccc4c(c3)OCO4)ccc2O1 | 5.7 | . | -1.9 | 23.2 | . | . | . | .
CCCC#Cc1cnc2c(c1)C(=O)N([C@@H](C)CO)C[C@@H](C)[C@H](CN(C)Cc1ccc3c(c1)OCO3)O2 | -34.1 | -4.6 | 1.9 | 12.5 | . | . | . | .
COc1ccccc1-c1ccc2c(c1)[C@@H]1[C@@H](CCN1C(=O)C1CCOCC1)[C@H](CO)N2 | -23.2 | . | -0.4 | 97.1* | 101.8* | 72.3 | -23.3 | -30.0
CC(C)C#Cc1ccc([C@@H]2[C@@H](CO)N3CCCCN(S(=O)(=O)Cc4ccccc4)C[C@H]23)cc1 | -4.7 | . | -0.1 | 116.5* | 107.0* | 80.3 | 22.7 | 105.0*
COc1ccc(-c2ccc([C@@H]3[C@@H](CO)N4CCCCN(C(=O)c5ccc6c(c5)OCO6)C[C@@H]34)cc2)cc1 | -76.3 | . | -1.0 | 114.9* | 97.8* | 39.5 | 1.8 | 43.4*
C[C@@H]1CN([C@H](C)CO)C(=O)c2cc(NC(=O)C3CCCCC3)ccc2O[C@H]1CN(C)Cc1ccc(-c2ccccc2)cc1 | -10.3 | 3.0 | 0.1 | ? | 107.8* | -4.9 | 3.7 | 39.2*
Cc1noc(C)c1NC(=O)Nc1ccc2c(c1)C(=O)N([C@H](C)CO)C[C@H](C)[C@@H](CN(C)S(C)(=O)=O)O2 | 23.0 | . | 1.0 | 96.8 | . | . | . | .
N#Cc1cccc(-c2ccc3c(c2)[C@H]2[C@H](CCN2S(=O)(=O)c2cccc(F)c2)[C@@H](CO)N3)c1 | 10.4 | . | -1.0 | ? | 105.9* | 48.3 | 46.0* | 51.2*
C[C@H](CO)N1C[C@H](C)[C@H](CN(C)C)Oc2c(NS(=O)(=O)c3ccc(F)cc3)cccc2C1=O | -5.3 | . | 0.4 | . | . | . | . | .
COc1ccc(NC(=O)Nc2ccc3c(c2)C(=O)N([C@@H](C)CO)C[C@H](C)[C@@H](CN(C)S(=O)(=O)c2ccc(C)cc2)OCCCC[C@@H](C)O3)cc1 | -83.2* | -0.5 | 0.2 | 97.5* | 111.1* | 51.6 | -18.5 | 8.1
Cc1ccccc1NC(=O)c1ccc(C)c(S(=O)(=O)Nc2cc([N+](=O)[O-])ccc2C)c1 | . | -1.2 | . | . | . | . | . | .
C[C@H]1CN([C@@H](C)CO)C(=O)Cc2cc(NC(=O)Nc3ccccc3)ccc2O[C@@H]1CN(C)Cc1ccc(C(=O)Nc2ccccc2N)cc1 | . | . | 0.4 | . | . | . | . | .
Cc1ccc(S(=O)(=O)N(C)C[C@@H]2OCc3cn(nn3)CCCC(=O)N([C@@H](C)CO)C[C@H]2C)cc1 | 10.0 | -0.7 | -2.1 | -6.1 | . | . | . | .
Cc1noc(C)c1NC(=O)Nc1ccc2c(c1)C(=O)N([C@@H](C)CO)C[C@H](C)[C@H](CN(C)C(=O)Nc1ccc(C(F)(F)F)cc1)OCCCC[C@H](C)O2 | -62.9 | -0.5 | -1.7 | 109.7* | 96.2* | 78.0 | 2.8 | -9.4
C[C@@H]1CCCCO[C@@H](CN(C)C(=O)C2CCCCC2)[C@@H](C)CN([C@@H](C)CO)C(=O)c2cc(NS(=O)(=O)c3cccs3)ccc2O1 | -41.5 | 3.0 | -1.8 | 109.7* | 46.2 | 10.3 | -2.4 | 9.7
COc1ccc(-c2ccc([C@@H]3[C@H]4CN(C(=O)c5ccc(F)cc5)CCCCN4[C@H]3CO)cc2)cc1 | -21.4 | . | 1.2 | 71.2 | . | . | . | .
O=C(c1ccccc1)N1CC[C@@H]2[C@@H](CO)Nc3ccc(C#Cc4ccccc4F)cc3[C@@H]21 | -53.3 | . | 0.7 | 101.5* | 106.1* | 70.9 | -5.0 | 95.8*
C[C@H]1CN([C@@H](C)CO)C(=O)c2cc(C#Cc3cccc(F)c3)cnc2O[C@H]1CN(C)C(=O)C1CCCCC1 | -72.5 | -0.3 | 0.8 | 99.1 | . | . | . | .
C[C@H](CO)N1C[C@H](C)[C@H](CN(C)S(=O)(=O)c2cccc(F)c2)Oc2ncc(C#Cc3ccccc3)cc2C1=O | -71.7 | -1.4 | -1.5 | 39.2 | . | . | . | .
SMILES | Pf Dd2 inh | IDH1 R132H inh | GASC1 inh | T cruzi growth-1 | T cruzi growth-2 | T cruzi growth-3 | NIH3T3 tox | NIH3T3 tox 2
CCCNC(=O)N1[C@@H](CO)[C@H](c2ccccc2)[C@@H]1CNC(=O)c1cccc(F)c1 | -44.7 | . | -1.4 | 101.9* | -3.0 | 12.1 | -18.6 | -2.1
CO[C@H](CN(C)S(=O)(=O)c1ccc(Cl)cc1)[C@H](C)CN(Cc1ccccc1Cl)[C@H](C)CO | -56.8 | -0.6 | -2.6 | 105.6* | 111.2* | 25.8 | 33.2 | 106.6*
C/C=C/c1ccc(C2[C@@H]3CN(S(=O)(=O)c4ccc(C)cc4)C[C@H]2N3)cc1 (stereo partly drawn) | -66.6 | . | 0.1 | . | . | . | . | .
COc1ccccc1S(=O)(=O)N(C)C[C@H]1Oc2cc(C#CCC(C)C)ccc2S(=O)(=O)N([C@@H](C)CO)C[C@@H]1C | -69.6 | -2.3 | -0.7 | ? | ? | 113.7* | 23.9 | 98.5*
C[C@@H]1CN([C@H](C)CO)C(=O)c2cc(-c3ccc(F)cc3)cnc2O[C@H]1CN(C)C(=O)c1cccnc1 | -4.9 | 2.0 | 0.3 | -225.0 | . | . | . | .
CO[C@@H]1CN(C)C(=O)c2ccc(NC(=O)C3CCC3)cc2OC[C@H](C)N(CC2CCCCC2)C[C@@H]1C | -69.2 | 0.4 | 1.9 | 3.1 | . | . | . | .
O=C(C[C@@H]1C=C[C@H](NC(=O)c2cccnc2)[C@H](CO)O1)NCc1ccncn1 | 10.3 | . | 2.9 | . | . | . | . | .
O=C(C[C@@H]1CC[C@H]2[C@@H](COC[C@@H](O)CN2S(=O)(=O)c2ccccc2)O1)NCCN1CCCC1 | 8.6 | . | 0.5 | . | . | . | . | .

Source: PubChem BioAssay
